Experimental findings from paper PMC12766539 (Molecular pharmaceutics, 2022) are described below.

Assay [1] has as its system 31 clinical strains of S. aureus (5 methicillin-susceptible, 26 resistant). Description: MIC against a panel of 31 clinical strains of S. aureus. The format is cell-based, Staphylococcus aureus. Particulars: ~10^5 CFU/mL, negative control. The procedure, abridged: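 Exponential-phase bacteria were diluted to ~10⁵ CFU/mL in TSB or MHB and added to serially diluted test compound (in water). Plates were incubated at 37°C for 20 h and growth was read as absorbance at 600 nm. Water-only wells served as the untreated control and medium as the blank.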

For assay [2], the system named is S. aureus USA300 LAC infection. Description: Invertebrate wax moth infection model. The format is in vivo, Galleria mellonella. Conditions: 64 mg/kg, 1×10^6 CFU/insect, 30 per group, 5 days. The procedure, abridged:
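Galleria mellonella larvae (~250 mg; 30 per group) were injected with test compound at 64 mg/kg in phosphate buffer 2 h before infection with S. aureus USA300 at 1×10⁶ CFU/insect. Larvae were kept at room temperature and scored live or dead daily for 5 days. Survival was compared by log-rank test.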

Assay [3] relates to pUC19 plasmid. The experiment in a line: DNA gel retardation experiment. The format is binding. Particulars: two peptide concentrations (Figure S2).

With RIVQRIKDFL [RI-10], the “inhibitory activity at 32 μM” value in assay [1] was “did not show any inhibitory activity”. In addition, the “protection of the animals from infection-caused death” value in assay [2] is recorded as “did not protect the animals”. Further, the “DNA retardation in the well” value in assay [3] is recorded as “unable to retard DNA”.
